From ChEMBL document CHEMBL1146056, “Microwave-accelerated synthesis of P1'-extended HIV-1 protease inhibitors encompassing a tertiary alcohol in the transition-state mimicking scaffold” (J Med Chem, 2006) come the findings set out here.

Data set [1] relates to Human immunodeficiency virus 1. Description: Antiviral activity against HIV1 in MT4 cells. The settings on record: Human immunodeficiency virus 1, MT4. It counts as functional, organism-based. An outline of the steps: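 HIV-1-infected MT4 cells; antiviral activity reported as EC50 (µM).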
The target in data set [2] is Human immunodeficiency virus type 1 protease (Human immunodeficiency virus 1, UniProt Q72874). The data set can be described thus: Inhibition of HIV1 protease.
The subject of data set [3] is MT4. Description: Cytotoxicity against MT4 cells. The class given is functional. Particulars: Homo sapiens. An outline of the steps:
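Cytotoxicity reported as CC50 (µM).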

Data set [4] is described as follows: Intrinsic clearance in human liver microsome at 2 uM. It counts as ADME. The settings on record: liver microsomes. The gist of the method:
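Stability in liver microsome homogenate, expressed as intrinsic clearance (Clint, µL/min/mg).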
(In general: Liver microsomes are a subcellular fraction often used to study metabolism.)

Data set [5] in a line: Permeability in Caco-2 cells at 10 uM. The settings on record: human, read-out: permeability. It counts as ADME, cell-based. The gist of the method: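 Caco-2 cell monolayer; membrane permeation expressed as apparent permeability Papp (10^-6 cm/s).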
(Caco-2 monolayers are a common model of the intestinal barrier.)

Bounds are passed on as bounds.

As a reminder, the EC50 is the concentration needed to bring the measured effect to its halfway point. Read a high EC50 as a need for much substance. In general, Ki refers to a dissociation constant, usually derived from enzyme kinetics or from competition with a known ligand. A low value points to a stronger hold on the target. As usually defined, the CC50 is the concentration at which the toxic effect on the cells reaches its halfway point. Low readings indicate greater toxicity to the cells, high ones lower toxicity to the cells. For the compound `COC(=O)N[C@H](C(=O)NN(Cc1cccc(C#Cc2ccccc2)c1)C[C@@](O)(Cc1ccccc1)C(=O)N[C@H]1c2ccccc2C[C@H]1O)C(C)(C)C`, the EC50 in data set [1] was > 10000 nM. For the same compound, the affinity in data set [2] corresponds to a Ki of 23 nM. In data set [3], the CC50 is > 10000 nM.

As to `COC(=O)N[C@H](C(=O)NN(Cc1ccc(C#Cc2ccccc2)cc1)C[C@@](O)(Cc1ccccc1)C(=O)N[C@H]1c2ccccc2C[C@H]1O)C(C)(C)C`, the EC50 in data set [1] is > 10000 nM. In addition, the Ki in data set [2] worked out at 15 nM. In addition, the CC50 in data set [3] is > 10000 nM.

Consider `COC(=O)N[C@H](C(=O)NN(Cc1ccc(-c2ccc3c(c2)OCO3)cc1)C[C@@](O)(Cc1ccccc1)C(=O)N[C@H]1c2ccccc2C[C@H]1O)C(C)(C)C`, for which the EC50 in data set [1] was 1000 nM. The affinity in data set [2] corresponds to a Ki of 11 nM. In data set [3], the CC50 was > 10000 nM.

In data set [1], `COC(=O)N[C@H](C(=O)NN(Cc1ccc(C#Cc2cccnc2)cc1)C[C@@](O)(Cc1ccccc1)C(=O)N[C@H]1c2ccccc2C[C@H]1O)C(C)(C)C` returned an EC50 of 750 nM. The compound also showed a Ki in data set [2] of 7.8 nM. Besides, the CC50 in data set [3] was > 10000 nM.

In the case of `COC(=O)N[C@H](C(=O)NN(Cc1ccc(-c2cc3ccccc3s2)cc1)C[C@@](O)(Cc1ccccc1)C(=O)N[C@H]1c2ccccc2C[C@H]1O)C(C)(C)C`, the EC50 in data set [1] is > 10000 nM. Also, the CC50 in data set [3] is > 10000 nM.

The compound `COC(=O)N[C@H](C(=O)NN(Cc1ccc(-c2ccccn2)cc1)C[C@@](O)(Cc1ccccc1)C(=O)N[C@H]1c2ccccc2C[C@H]1O)C(C)(C)C` came in with an EC50 in data set [1] of 900 nM. The CC50 in data set [3] was > 10000 nM.

Consider `COC(=O)N[C@H](C(=O)NN(Cc1ccc(C#Cc2ccccn2)cc1)C[C@@](O)(Cc1ccccc1)C(=O)N[C@H]1c2ccccc2C[C@H]1O)C(C)(C)C`, for which a half-maximal effect in data set [1] (EC50) was put at 1000 nM. Further, the inhibition constant (Ki) in data set [2] turned out to be 9 nM. For the same compound, the CC50 in data set [3] is 4900 nM.

Compound `COC(=O)N[C@H](C(=O)NN(Cc1cccc(Br)c1)C[C@@](O)(Cc1ccccc1)C(=O)N[C@H]1c2ccccc2C[C@H]1O)C(C)(C)C` yielded an EC50 in data set [1] of 3300 nM. In addition, the Ki in data set [2] is 18 nM. For the same compound, the CC50 in data set [3] was > 10000 nM.

For the compound `COC(=O)N[C@H](C(=O)NN(Cc1cccc(-c2ccncc2)c1)C[C@@](O)(Cc1ccccc1)C(=O)N[C@H]1c2ccccc2C[C@H]1O)C(C)(C)C`, a half-maximal effect in data set [1] (EC50) was put at 2000 nM. Also, in data set [2], the inhibition constant Ki was determined as 93 nM. For the same compound, in data set [3], the CC50 is > 10000 nM.

`COC(=O)N[C@H](C(=O)NN(Cc1ccc(/C=C/c2ccccc2)cc1)C[C@@](O)(Cc1ccccc1)C(=O)N[C@H]1c2ccccc2C[C@H]1O)C(C)(C)C`: the EC50 in data set [1] is > 10000 nM. The cytotoxic concentration (CC50) in data set [3] was > 10000 nM.

As for `COC(=O)N[C@H](C(=O)NN(Cc1ccc(-c2ccncc2)cc1)C[C@@](O)(Cc1ccccc1)C(=O)N[C@H]1c2ccccc2C[C@H]1O)C(C)(C)C`, the EC50 in data set [1] turned out to be 220 nM. In data set [3], the CC50 was > 10000 nM.

For the compound `COC(=O)N[C@H](C(=O)NN(Cc1cccc(-c2ccccn2)c1)C[C@@](O)(Cc1ccccc1)C(=O)N[C@H]1c2ccccc2C[C@H]1O)C(C)(C)C`, the EC50 in data set [1] is > 10000 nM. Also, the affinity in data set [2] corresponds to a Ki of 15 nM. Further, it took 4400 nM to reach half-maximal cytotoxicity in data set [3] (CC50).

As usually defined, the microsomal CLint is the rate of metabolic loss divided by the concentration. A lower microsomal CLint goes with greater metabolic stability. The compound `COC(=O)N[C@H](C(=O)NN(Cc1cccc(-c2cccnc2)c1)C[C@@](O)(Cc1ccccc1)C(=O)N[C@H]1c2ccccc2C[C@H]1O)C(C)(C)C` returned a microsomal CLint at 2 µM in data set [4] of 190 µL/min/mg. Besides, the Papp at 10 µM in data set [5] was determined as 11 ×10⁻⁶ cm/s. In data set [1], the EC50 is > 10000 nM. This compound gave a Ki in data set [2] of 12 nM. This compound also gave a CC50 in data set [3] of 6800 nM.

With `COC(=O)N[C@H](C(=O)NN(Cc1ccc(Br)cc1)C[C@@](O)(Cc1ccccc1)C(=O)N[C@H]1c2ccccc2C[C@H]1O)C(C)(C)C`, the EC50 in data set [1] was determined as 1100 nM. The CC50 in data set [3] is > 10000 nM.

Consider `COC(=O)N[C@H](C(=O)NN(Cc1ccc(-c2cccnc2)cc1)C[C@@](O)(Cc1ccccc1)C(=O)N[C@H]1c2ccccc2C[C@H]1O)C(C)(C)C`, for which the microsomal CLint at 2 µM in data set [4] worked out at 154 µL/min/mg. In addition, in data set [5], the Papp at 10 µM amounted to 33 ×10⁻⁶ cm/s. Besides, the concentration giving a half-maximal response (EC50) in data set [1] worked out at 180 nM. For the same compound, the CC50 in data set [3] is > 10000 nM.

Take `COC(=O)N[C@H](C(=O)NN(Cc1ccc(-c2c(C)noc2C)cc1)C[C@@](O)(Cc1ccccc1)C(=O)N[C@H]1c2ccccc2C[C@H]1O)C(C)(C)C`: in data set [1], the half-maximal effective concentration (EC50) turned out to be 1100 nM. Affinity in data set [2] was put at a Ki of 3.8 nM. Further, the CC50 in data set [3] is > 10000 nM.

As for `COC(=O)N[C@H](C(=O)NN(Cc1cccc(C#Cc2cccnc2)c1)C[C@@](O)(Cc1ccccc1)C(=O)N[C@H]1c2ccccc2C[C@H]1O)C(C)(C)C`, the EC50 in data set [1] was > 10000 nM. In data set [2], this compound returned a Ki of 18 nM. The CC50 in data set [3] was > 10000 nM.

As for `COC(=O)N[C@H](C(=O)NN(Cc1cccc(-c2ccccc2)c1)C[C@@](O)(Cc1ccccc1)C(=O)N[C@H]1c2ccccc2C[C@H]1O)C(C)(C)C`, the EC50 in data set [1] is > 10000 nM. Besides, the Ki in data set [2] was determined as 23 nM. Moreover, the CC50 in data set [3] is > 10000 nM.

Consider `COC(=O)N[C@H](C(=O)NN(Cc1cccc(C#Cc2ccccn2)c1)C[C@@](O)(Cc1ccccc1)C(=O)N[C@H]1c2ccccc2C[C@H]1O)C(C)(C)C`, for which, in data set [1], the EC50 was > 10000 nM. This compound showed a Ki in data set [2] of 22 nM. Further, the CC50 in data set [3] was > 10000 nM.

For the compound `COC(=O)N[C@H](C(=O)NN(Cc1cccc(/C=C/c2ccccc2)c1)C[C@@](O)(Cc1ccccc1)C(=O)N[C@H]1c2ccccc2C[C@H]1O)C(C)(C)C`, the EC50 in data set [1] was > 10000 nM. This compound registered a Ki in data set [2] of 14 nM. The CC50 in data set [3] was > 10000 nM.

In data set [1], `COC(=O)N[C@H](C(=O)NN(Cc1ccc(-c2cnccn2)cc1)C[C@@](O)(Cc1ccccc1)C(=O)N[C@H]1c2ccccc2C[C@H]1O)C(C)(C)C` yielded an EC50 of 1000 nM. This compound also gave a Ki in data set [2] of 2.1 nM. In addition, it took 7800 nM to reach half-maximal cytotoxicity in data set [3] (CC50).

On to `COC(=O)N[C@H](C(=O)NN(Cc1ccc(-c2ccccc2)cc1)C[C@@](O)(Cc1ccccc1)C(=O)N[C@H]1c2ccccc2C[C@H]1O)C(C)(C)C`, for which it took 700 nM to reach a half-maximal effect in data set [1] (EC50). In data set [3], the CC50 was > 10000 nM.
